Published values pooled from the literature.
Protocols differ between the studies behind these lines.
Target: Serine/threonine-protein kinase MARK2 (MARK2, Homo sapiens, UniProt Q7KZI7)

Structure (SMILES) | test | test system | setting | quantity | value
COc1cc2ncnc(Nc3ccc(Oc4ccccc4)cc3C)c2cc1OC | enzyme activity, inhibitor |  | 1 µM | inhibition | 7%
Cc1c(C(=O)O)cc(-c2ccc(C3CCNCC3)cc2)c2ccc(-c3ccc(C(F)(F)F)cc3)cc12 | binding, competition with immobilised ligand |  | 1 µM | remaining binding | 100%
CN(C)C1CCN(CC#Cc2nn(C3CCCC3)c3nc(NCc4ccccc4)ncc23)C1 (stereo not drawn) | enzyme activity, inhibitor, FRET |  | 1 µM | inhibition | 3%
c1cc(CN2CCOCC2)cc(Nc2ncc(C3CC3)c(NCCc3c[nH]cn3)n2)c1 | enzyme activity, inhibitor, radiometric |  | 1 µM | remaining activity | 14%
C[C@@H]1CN(c2cc(-c3nn(C)c4ccc(OC5(C)CC5)cc34)ncn2)C[C@H](C)O1 | cell-free assay, competition with immobilised ligand |  | 1 µM | remaining binding | 89%
NS(=O)(=O)c1ccc(CNc2nc(Nc3cccc(CN4CCOCC4)c3)ncc2Br)cc1 | enzyme activity, inhibitor, radiometric |  | 1 µM | remaining activity | 65%
CCCCNc1ncc2c(-c3ccc(F)cc3)nn(C[C@H]3CC[C@H](N)CC3)c2n1 | target engagement in cells, inhibitor, chemoproteomics |  | 20 mM | inhibition | 18%
Cc1noc([C@H]2C[C@@H](c3ccc(C(F)(F)F)cc3)CN(C(=O)N3CCS(=O)(=O)C3)C2)n1 | cell-free assay, competition with immobilised ligand |  | 1 µM | remaining binding | 100%
Cc1nn(CC(F)(F)F)cc1Nc1ncc(Br)c(NCCc2cnc[nH]2)n1 | enzyme activity, inhibitor, radiometric |  | 1 µM | remaining activity | 55%
O=C(Nc1cnc(Oc2ccc(F)cc2)nc1)N1CCc2ncccc2[C@@H]1c1ccc(F)cc1 | cell-free assay, competition with immobilised ligand |  | 1 µM | remaining binding | 90%
NS(=O)(=O)c1ccc(CNc2nc(Nc3cccc(CN4CCOCC4)c3)ncc2C2CC2)cc1 | enzyme activity, inhibitor, radiometric |  | 1 µM | remaining activity | 98%
COc1cccc2c(NCc3ccccc3)nc(-n3c(N)nc4ccccc43)nc12 | target engagement in cells, inhibitor, chemoproteomics |  | 20 mM | inhibition | -7.2%
Oc1cccc(-c2nc(N3CCOCC3)c3oc4ncccc4c3n2)c1 | cell-free assay |  | 0.5 µM | remaining signal | 92.9%
Cc1ccc(C(=O)NCc2ccsc2)cc1C#Cc1cn(C(C)C)c2ncnc(N)c12 | enzyme activity, inhibitor |  | 1 µM | activity vs control | 99%
Cc1ccc(Nc2nccc(N(C)c3ccc4c(C)n(C)nc4c3)n2)cc1S(N)(=O)=O | enzyme activity, inhibitor |  | 0.3 µM | inhibition | 27%
Cc1nn(CC(F)(F)F)cc1Nc1nccc(NCCCNC(=O)C2CCC2)n1 | enzyme activity, inhibitor, radiometric |  | 1 µM | remaining activity | 103%
CO[C@H]1CC[C@H](CNc2ccc(S(=O)(=O)NC(=O)c3ccc(N4CCN(CC5=C(c6ccc(Cl)cc6)CC(C)(C)CC5)CC4)cc3Oc3cnc4[nH]ccc4c3)cc2[N+](=O)[O-])CC1 | cell-free assay, competition with immobilised ligand |  | 1 µM | remaining binding | 100%
O=C1NC(=O)c2cc(Nc3ccc(F)cc3)c(Nc3ccc(F)cc3)cc21 | cell-free assay |  | 0.5 µM | remaining signal | 98.2%
O=C(NCCCNc1nc(Nc2cccc(NC(=O)N3CCCC3)c2)ncc1I)c1cccs1 | enzyme activity, inhibitor, radiometric |  | 1 µM | remaining activity | 3%
FC(F)(F)Oc1cccc(-c2cnc3ccc(-c4ccncc4)nn23)c1 | enzyme activity, inhibitor, radiometric |  | 5 µM | activity vs control | 99%
CC(=O)Nc1c(C(C)=O)c(=O)n(C)c2nc(-c3ccc(Cl)cc3Cl)c(-c3ccc(Cl)cc3)cc12 | cell-free assay, competition with immobilised ligand |  | 1 µM | remaining binding | 100%
CC/C(=N\NC(=O)NCc1cccc(O)c1)c1ccc(O)c(C)c1O | enzyme activity, inhibitor |  | 0.1 µM | inhibition | -5.8%
COc1cc(Nc2cnc(C#N)c(O[C@H](C)CN(C)C)n2)ncc1-c1cnn(C)c1 | enzyme activity, inhibitor, radiometric |  | 10 µM | remaining activity | 57%
CNC(=O)c1cc(Oc2ccc(NC(=O)Nc3ccc(Cl)c(C(F)(F)F)c3)cc2)ccn1 | enzyme activity, inhibitor |  | 10 µM | inhibition | 26%
CCCCN(CCCC)C(=O)CN1C[C@@H](c2cc(OC)c3c(c2)OCO3)[C@H](C(=O)O)[C@H]1CC(C)(C)CCC | cell-free assay, competition with immobilised ligand |  | 1 µM | remaining binding | 100%
CNc1cc(Oc2cc(C(=O)Nc3cc(N4CCN(C)CC4)cc(C(F)(F)F)c3)ccc2C)ncn1 | target engagement in cells, inhibitor, chemoproteomics | Huh-7 | 1 µM | inhibition | -25.4%
Cc1nn(CC(F)(F)F)cc1Nc1ncc(C2CC2)c(NCCCNC(=O)C2CCC2)n1 | enzyme activity, inhibitor, radiometric |  | 1 µM | remaining activity | 93%
FC(F)c1nc2ccccc2n1-c1nc(N2CCOCC2)nc(N2CCOCC2)n1 | enzyme activity, inhibitor |  | 10 µM | remaining activity | 87%
Cc1nn(CC(F)(F)F)cc1Nc1ncc(C2CC2)c(NCc2ccc(S(N)(=O)=O)cc2)n1 | enzyme activity, inhibitor, radiometric |  | 1 µM | remaining activity | 100%
CN(C)C(=O)Cn1cc(-c2nc(C3(c4ccc(-c5cnc(N)nc5)cc4)CC3)no2)cn1 | cell-free assay, competition with immobilised ligand |  | 1 µM | remaining binding | 92%
